Reference: ChEMBL document CHEMBL1142565, “Prenylbicyclogermacrane diterpenoids from the formosan soft coral Nephthea pacifica” (2005)
In brackets after ≈: the same amount, converted by molar mass.

Assays:
HT-29 = experiment: Cytotoxicity against human HT-29 cells 0.5 to 50 ug/ml; assay type: functional, cell-based
In short: (§1)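 Cells tested at three concentrations (50, 5 and 0.5 μg/mL). HT-29 (human colon adenocarcinoma) obtained from ATCC. P-388 (mouse lymphocytic leukemia) line supplied by an outside laboratory. Assay otherwise run per a previously described procedure.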

P388 [1] = experiment: Cytotoxicity against mouse P388 cells at 0.5 to 50 ug/ml; assay type: functional, cell-based; in short: as §1
P388 [2] = experiment: Cytotoxicity against mouse P388 cells; assay type: functional; settings: read-out: ED50 (the source's name)
In short: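 P-388 mouse lymphocytic leukemia cells, supplied by an academic laboratory. Test compounds were run at three concentrations (50, 5 and 0.5 μg/mL), following a previously described cytotoxicity procedure.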

Row | Compound | Activity (HT-29) | Activity (P388 [1]) | EC50 (P388 [2])
1 | CC(C)=CCC[C@@]1(C)CC[C@]2(C)O[C@H]2CC[C@](C)(O)[C@H]2C[C@@H]21 | Not toxic | Not toxic | 
2 | CC(=O)O[C@H]1/C=C(\C)CC[C@](C)(C/C=C/C(C)(C)OO)[C@H]2C[C@@H]2[C@@](C)(O)C1 | Not toxic | Not toxic | 
3 | C=C(C)C(O)CC[C@@]1(C)CC[C@]2(C)O[C@H]2CC[C@](C)(O)[C@H]2C[C@@H]21 (stereo not given in full) | Not toxic | Not toxic | 
4 | C=C1CC/C=C(\C)CC[C@](C)(C/C=C/C(C)(C)O)[C@H]2C[C@H]12 | Not toxic | Not toxic | 
5 | C=C(C)C(CC[C@@]1(C)CC[C@]2(C)O[C@H]2CC[C@](C)(O)[C@H]2C[C@@H]21)OO (stereo not given in full) | Not toxic | Not toxic | 
6 | CC(C)(/C=C/C[C@@]1(C)CC[C@]2(C)O[C@H]2CC[C@](C)(O)[C@H]2C[C@@H]21)OO [PACIFICIN C] | Not toxic |  | 1.44 µg/mL (≈ 4.25 µM)
7 | C=C1CC/C=C(\C)CC[C@](C)(CCC=C(C)C)[C@H]2C[C@H]12 | Not toxic | Not toxic | 
8 | C=C(C)C(CC[C@@]1(C)CC/C(C)=C/[C@H](OC(C)=O)C[C@](C)(O)[C@H]2C[C@@H]21)OO (stereo not given in full) [PACIFICIN H] | Not toxic |  | 2.01 µg/mL (≈ 5.28 µM)
9 | CC(C)(O)/C=C/C[C@@]1(C)CC[C@]2(C)O[C@H]2CC[C@](C)(O)[C@H]2C[C@@H]21 | Not toxic | Not toxic | 
10 | C/C1=C\CC[C@](C)(O)[C@H]2C[C@@H]2[C@@](C)(C/C=C/C(C)(C)O)CC1 | Not toxic | Not toxic | 
